Laboratory results published in ChEMBL document CHEMBL4024803, “New Steroidal 4-Aminoquinolines Antagonize Botulinum Neurotoxin Serotype A in Mouse Embryonic Stem Cell Derived Motor Neurons in Postintoxication Model” (J Med Chem, 2018).

Key:
[1] = target: Botulinum neurotoxin type A (Clostridium botulinum) (UniProt P0DPI0); experiment: Inhibition of Clostridium botulinum BoNT/A light chain at 20 uM using P39 as substrate preincubated for 10 mins followed by substrate addition measured after 10 mins by HPLC method relative to control
In short: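 Purified BoNT/A light chain (20 nM) with 0.2 mg/mL BSA in 50 mM HEPES pH 7.4, preincubated with compound for 10 min at room temperature. Cleavage fragments were separated by reversed-phase HPLC (214/280 nm). Percent inhibition was taken from fragment peak areas with vs without compound. Mean of three experiments.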

[2] = target: Botulinum neurotoxin type A (Clostridium botulinum) (UniProt P0DPI0); experiment: Inhibition of Clostridium botulinum BoNT/A holotoxin-mediated SNAP-25 cleavage in mouse HBG3 cell-derived motor neurons assessed as full length of SNAP-25 at 10 uM preincubated for 30 mins followed by intoxication measured after 4 hrs by Western blot method relative to control; parameters: scale not given: the % may be the effect or the level left
[3] = target: Botulinum neurotoxin type A (Clostridium botulinum) (UniProt P0DPI0); experiment: Inhibition of Clostridium botulinum BoNT/A holotoxin-mediated SNAP-25 cleavage in mouse HBG3 cell-derived motor neurons assessed as full length of SNAP-25 at 8 uM preincubated for 30 mins followed by intoxication measured after 4 hrs by Western blot method relative to control; parameters: scale not given: the % may be the effect or the level left
[4] = target: Botulinum neurotoxin type A (Clostridium botulinum) (UniProt P0DPI0); experiment: Inhibition of Clostridium botulinum BoNT/A holotoxin-mediated SNAP-25 cleavage in mouse HBG3 cell-derived motor neurons assessed as full length of SNAP-25 at 16 uM preincubated for 30 mins followed by intoxication measured after 4 hrs by Western blot method relative to control; parameters: scale not given: the % may be the effect or the level left
[5] = target: Botulinum neurotoxin type A (Clostridium botulinum) (UniProt P0DPI0); experiment: (§1) Inhibition of Clostridium botulinum BoNT/A holotoxin-mediated SNAP-25 cleavage in mouse HBG3 cell-derived motor neurons preincubated for 30 mins followed by intoxication measured after 4 hrs by Western blot method
[6] = target: T1, Botulinum neurotoxin type A (Clostridium botulinum, UniProt P0DPI0); experiment: as §1
[7] = target: Botulinum neurotoxin type A (Clostridium botulinum) (UniProt P0DPI0); experiment: Inhibition of Clostridium botulinum BoNT/A holotoxin-mediated SNAP-25 cleavage in mouse HBG3 cell-derived motor neurons assessed as full length of SNAP-25 at 16 uM treated at 30 mins post intoxication by Western blot method relative to control; parameters: scale not given: the % may be the effect or the level left
[8] = target: Botulinum neurotoxin type A (Clostridium botulinum) (UniProt P0DPI0); experiment: Inhibition of Clostridium botulinum BoNT/A holotoxin-mediated SNAP-25 cleavage in mouse HBG3 cell-derived motor neurons assessed as full length of SNAP-25 at 64 uM treated at 30 mins post intoxication by Western blot method relative to control; parameters: scale not given: the % may be the effect or the level left
[9] = Distribution co-efficient, log D of the compound at pH 1 by reversed-phase thin-layer chromatographic method; assay type: physicochemical; conditions: buffer
In short: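 Reversed-phase thin-layer chromatography at pH 1, mobile phase MeOH/HCl (70/30).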

Mus musculus [10] = experiment: In vivo inhibition of Clostridium botulinum BoNT/A in CD1 mouse assessed as mouse survival at 1 mg/kg, ip administered 3 hrs post intoxication measured over 24 hrs relative to control; assay type: functional
Mus musculus [11] = experiment: Toxicity in mouse assessed as effect on survival at 160 mg/kg, po administered for 3 days measured after 30 days; assay type: organism-based; conditions: in vivo, 720 h
In short: (§2)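 Groups of five healthy mice were dosed per os for three consecutive days, suspended in 0.5% hydroxyethylcellulose–0.1% Tween 80. Behaviour and appearance were monitored twice daily for 30 days, with survival assessed at 30 days. Non-toxic was defined as all 5 surviving with normal appearance and behaviour.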

[12] = target: Botulinum neurotoxin type A (Clostridium botulinum) (UniProt P0DPI0); experiment: Inhibition of Clostridium botulinum BoNT/A holotoxin-mediated SNAP-25 cleavage in mouse HBG3 cell-derived motor neurons assessed as full length of SNAP-25 at 20 uM preincubated for 30 mins followed by intoxication measured after 4 hrs by Western blot method relative to control; parameters: scale not given: the % may be the effect or the level left
[13] = target: Botulinum neurotoxin type A (Clostridium botulinum) (UniProt P0DPI0); experiment: Inhibition of Clostridium botulinum BoNT/A holotoxin-mediated SNAP-25 cleavage in mouse HBG3 cell-derived motor neurons assessed as full length of SNAP-25 at 20 uM treated at 30 mins post intoxication by Western blot method relative to control; parameters: scale not given: the % may be the effect or the level left
[14] = target: Botulinum neurotoxin type A (Clostridium botulinum) (UniProt P0DPI0); experiment: Inhibition of Clostridium botulinum BoNT/A holotoxin-mediated SNAP-25 cleavage in mouse HBG3 cell-derived motor neurons assessed as full length of SNAP-25 at 20 uM treated at 60 mins post intoxication by Western blot method relative to control; parameters: scale not given: the % may be the effect or the level left
Mus musculus [15] = experiment: Toxicity in mouse assessed as effect on appearance at 160 mg/kg, po administered for 3 days measured 2 times a day for 30 days; assay type: organism-based; conditions: in vivo, 720 h; in short: as §2
Mus musculus [16] = experiment: Toxicity in mouse assessed as effect on behavior at 160 mg/kg, po administered for 3 days measured 2 times a day for 30 days; assay type: organism-based; conditions: in vivo, 720 h; in short: as §2
[17] = target: Botulinum neurotoxin type A (Clostridium botulinum) (UniProt P0DPI0); experiment: (§3) Inhibition of Clostridium botulinum BoNT/A light chain using P39 as substrate preincubated for 10 mins followed by substrate addition measured after 10 mins by HPLC method
[18] = target: T1, Botulinum neurotoxin type A; experiment: as §3
[19] = Distribution co-efficient, log D of the compound at pH 10 by reversed-phase thin-layer chromatographic method; assay type: physicochemical; conditions: buffer
In short: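 Reversed-phase thin-layer chromatography at pH 10, mobile phase acetone/NH3/H2O (85/5/10).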

SMILES | inhibition [1] [%] | Activity [2] [%] | Activity [3] [%] | Activity [4] [%] | inhibition [5] | IC50 [6] [µM] | Activity [7] [%] | Activity [8] [%] | chromatographic logD [9] | survival at 1 mg/kg (Mus musculus [10]) [%] | Activity (Mus musculus [11]) | Activity [12] [%] | Activity [13] [%] | Activity [14] [%] | Activity (Mus musculus [15]) | Activity (Mus musculus [16]) | inhibition [17] | IC50 [18] [µM] | chromatographic logD [19]
C[C@H](CCCNCCCCNc1ccnc2cc(Cl)ccc12)[C@H]1CC[C@H]2[C@@H]3[C@H](O)C[C@@H]4C[C@H](N)CC[C@]4(C)[C@H]3C[C@H](O)[C@]12C | 48 | 46 | 58 | 58 | Dose-dependent effect | 8 to 16 | 49 | 69 | 2.97 | – | – | – | – | – | – | – | – | – | –
O=C(N/N=C/c1cc(O)c(O)cc1O)c1cc2ccccc2cc1O | – | – | – | – | – | – | – | – | – | 30 | – | – | – | – | – | – | – | – | –
CN(CCCCCCCCNc1ccnc2ccccc12)Cc1ccc(-c2ccc(-c3ccc(C#N)cc3)s2)cc1 | 35 | 54 | – | – | Dose-dependent effect | 5 to 10 | – | – | 3.33 | – | Non-Toxic | 60 | 34 | 22 | Non-Toxic | Non-Toxic | – | – | –
CC(=O)O[C@H]1C[C@H]2[C@@H]([C@H](OC(C)=O)C[C@@H]3C[C@H](N)CC[C@@]32C)[C@@H]2CC[C@H]([C@H](C)CCCNCCCCNc3ccnc4ccccc34)[C@@]12C | 80 | 28 | – | – | Dose-dependent effect | 10 to 20 | – | – | 2.14 | – | – | 67 | 48 | 49 | – | – | Dose-dependent effect | 5.7 | –
CC(CCN(C)CC12CC3CC(CC(C3)C1)C2)Nc1ccnc2cc(Cl)ccc12 (stereo not drawn) | 67 | 63 | – | – | Dose-dependent effect | < 10 | – | – | – | – | – | 72 | 15 | 16 | – | – | Dose-dependent effect | 11.7 | 3.47
N#Cc1ccc(-c2ccc(-c3ccc(CNCCCCCCCCNc4ccnc5ccccc45)cc3)s2)cc1 | 77 | 31 | – | – | Dose-dependent effect | 10 to 20 | – | – | 3.42 | – | Non-Toxic | 70 | 20 | 19 | Non-Toxic | Non-Toxic | Dose-dependent effect | 6.8 | –
CC(CCCN(C)Cc1ccc(-c2csc3ccc(C#N)cc23)cc1)Nc1ccnc2ccccc12 (stereo not drawn) | 27 | 59 | – | – | Dose-dependent effect | 10 to 20 | – | – | – | – | – | 64 | – | – | – | – | – | – | 3.42
CC(CCCNc1ccnc2ccccc12)NCc1ccc(-c2csc3ccc(F)cc23)cc1 (stereo not drawn) | 75 | 58 | – | – | Dose-dependent effect | 10 to 20 | – | – | – | – | Non-Toxic | 68 | 16 | 17 | Non-Toxic | Non-Toxic | Dose-dependent effect | 7.4 | 3.85
